Eleven molecules from ChEMBL document CHEMBL1177650, “Synthesis, structural elucidation and in vitro antiparasitic activity against Trypanosoma cruzi and Leishmania chagasi parasites of novel tetrahydro-1-benzazepine derivatives” (Bioorg Med Chem, 2010) can be followed below.

SMILES strings stand for the structures. Some results are limits rather than exact numbers.

A short description of data set [1]: Cytotoxicity against human THP1 cells after 72 hrs by MTT assay. Conditions: THP-1 cells. Format: cell-based. The method, boiled down: (§1)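 Vero or transformed THP-1 cells incubated with compound (0.3–300 μM) 72 h at 37 °C, 5% CO2; untreated controls. MTT read-out, formazan OD at 580 nm; % cytotoxicity = 100 × (OD control − OD treated)/OD control. CC50/CC90 by sigmoidal regression; triplicates, repeated twice. DMSO stocks 100× concentrated, diluted in medium.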

Data set [2] concerns Leishmania chagasi. The data set is described as follows: Antileishmanial activity against Leishmania chagasi MHOM/BR/74/PP75 promastigotes after 72 hrs by haemocytometry. It counts as functional, organism-based. Conditions: MHOM/BR/74/PP75, 72 h. The method, boiled down:
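Late-phase L. chagasi promastigotes, grown at 28 °C in RPMI 1640 with hemin, HEPES and 10% hiSBF, exposed to threefold serial dilutions (0.3–100 μM) for 72 h at 28 °C; untreated controls. Growth inhibition from haemocytometer counts; IC50/IC90 by sigmoidal regression; triplicates, repeated twice.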

Data set [3] deals with Leishmania chagasi. Description: Antileishmanial activity against Leishmania chagasi MHOM/BR/74/PP75 amastigotes infected in human THP1 cells after 5 days by Giemsa staining. Format: functional, organism-based. Conditions: MHOM/BR/74/PP75, THP-1, 120 h. In outline:
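THP-1 cells (RPMI, 5% hiSBF, 37 °C, 5% CO2) transformed, then infected 24 h with late-phase L. chagasi promastigotes at parasite:cell 10:1. Treated with compound dilutions (top 100 μM) 5 days at 37 °C, 5% CO2, medium changed once after 3 days. Infected cells counted per 300 cells on methanol-fixed Giemsa slides; IC50/IC90 by sigmoidal regression; triplicates, repeated twice.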

Data set [4] is described as follows: Cytotoxicity against african green monkey Vero cells after 72 hrs by MTT assay. Format: cell-based. Conditions: chlorocebus sabaeus. In outline: as §1
A short description of data set [5]: Selectivity index, CC50 for african green monkey Vero cells to IC50 for Trypanosoma cruzi 320I01 epimastigote. Format: functional. In outline: (§2)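 Selectivity index computed as CC50 in Vero cells divided by IC50 against the T. cruzi stage named in the line.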
Data set [6] concerns Trypanosoma cruzi. Description: Antitrypanosomal activity against Trypanosoma cruzi 320I01 epimastigotes after 72 hrs by haemocytometry. Conditions: 320I01, 72 h. Format: functional, organism-based. The method, boiled down: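 Late-phase T. cruzi epimastigotes cultured in LIT medium with hiFCS at 28 °C; threefold serial dilutions (0.3–100 μM) for 72 h at 28 °C, untreated controls. Parasites counted in a haemocytometer; IC50/IC90 by sigmoidal regression; each concentration in triplicate, two experiments.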

A short description of data set [7]: Selectivity index, CC50 for human THP1 cells to IC50 for Leishmania chagasi MHOM/BR/74/PP75 promastigotes. Format: functional, THP-1. The method, boiled down:
(§3)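 Selectivity index computed as CC50 in THP-1 cells divided by IC50 against the L. chagasi stage named in the line.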

Data set [8] is described as follows: Selectivity index, CC50 for human THP1 cells to IC50 for Leishmania chagasi MHOM/BR/74/PP75 amastigotes. It counts as functional, THP-1. The method, boiled down: as §3
Data set [9] relates to Trypanosoma cruzi. Description: Antitrypanosomal activity against Trypanosoma cruzi 320I01 amastigotes infected in african green monkey Vero cells after 5 days by Giemsa staining. It counts as functional, organism-based. As to conditions: 320I01, Vero, 120 h. In outline: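 Vero cells (RPMI, 5% hiSBF, 37 °C, 5% CO2) infected 24 h with tissue-derived T. cruzi trypomastigotes at parasite:cell 10:1. Compound dilutions (top 100 μM) applied 5 days at 37 °C, 5% CO2, medium changed once at day 3. Infected cells scored per 300 cells on methanol-fixed Giemsa preparations; IC50/IC90 by sigmoidal regression; triplicates, two experiments.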

Data set [10] is described as follows: Selectivity index, CC50 for african green monkey Vero cells to IC50 for Trypanosoma cruzi 320I01 amastigotes. Format: functional. The method, boiled down: as §2

Consider `Cc1cccc([C@@H]2C[C@@H]3Cc4ccccc4N2O3)c1` (relative stereo), for which the half-maximal cytotoxic concentration (CC50) at 72 h in data set [1] and in data set [4] was over 300 µM each time. Also, the CC90 at 72 h in data set [1] and in data set [4] was over 300 µM throughout. Besides, the IC50 in the data set on Leishmania chagasi [2] was 52 µM; in the data set with Leishmania chagasi [3], over 100 µM; with Trypanosoma cruzi [6] it was 76.7 µM; in the data set on Trypanosoma cruzi [9], over 100 µM. Moreover, the 90% effect concentration (IC90) in the data set with Leishmania chagasi [2], in the data set with Leishmania chagasi [3], in the data set with Trypanosoma cruzi [6] and with Trypanosoma cruzi [9] was over 100 µM throughout. For the same molecule, the “Selectivity Index” value is reported as over 4 in data set [5], over 5 in data set [7], over 3 in [8] and over 3 in data set [10].

As for `FC(F)(F)Oc1ccc2c(c1)C[C@H]1C[C@@H](c3ccccc3)N2O1` (relative stereo), the CC50 at 72 h in [1] and in [4] was over 300 µM in each case. Moreover, the CC90 at 72 h in data set [1] and in data set [4] was over 300 µM in each case. The IC50 was 15.7 µM in the data set on Leishmania chagasi [2], over 100 µM with Leishmania chagasi [3], 26.9 µM with Trypanosoma cruzi [6] and over 100 µM in the data set with Trypanosoma cruzi [9]. For the same molecule, the concentration for an effect of 90% (IC90) is 34.7 µM in the data set with Leishmania chagasi [2], over 100 µM in the data set with Leishmania chagasi [3], over 100 µM in the data set with Trypanosoma cruzi [6] and over 100 µM in the data set with Trypanosoma cruzi [9]. For the same molecule, the “Selectivity Index” value in data set [5] is recorded as over 11; in data set [7], over 19; in data set [8], over 3; in data set [10], over 3.

With `Brc1ccc2c(c1)C[C@H]1C[C@@H](c3ccccc3)N2O1` (relative stereo), the cytotoxic concentration (CC50) at 72 h in data set [1] and in data set [4] was over 300 µM in each case. For the same molecule, the CC90 at 72 h in [1] and in data set [4] was over 300 µM throughout. For the same molecule, the IC50 in the data set with Leishmania chagasi [2] is 25.5 µM; in the data set on Leishmania chagasi [3], over 100 µM; in the data set on Trypanosoma cruzi [6], 23.4 µM; in the data set on Trypanosoma cruzi [9], 56.4 µM. The IC90 is 54.9 µM with Leishmania chagasi [2], over 100 µM in the data set with Leishmania chagasi [3], over 100 µM in the data set with Trypanosoma cruzi [6] and 43.6 µM in the data set on Trypanosoma cruzi [9]. Also, the “Selectivity Index” value was over 12 in data set [5], over 11 in [7], over 3 in [8] and over 5 in [10].

Regarding `Clc1ccc2c(c1)C[C@H]1C[C@@H](c3ccccc3)N2O1` (relative stereo), the CC50 at 72 h in data set [1] and in data set [4] was over 300 µM throughout. The CC90 at 72 h in [1] and in data set [4] was over 300 µM each time. For the same molecule, the IC50 was 40.1 µM in the data set on Leishmania chagasi [2], over 100 µM in the data set on Leishmania chagasi [3], 9 µM with Trypanosoma cruzi [6] and over 100 µM with Trypanosoma cruzi [9]. The concentration for an effect of 90% (IC90) is 55.4 µM with Leishmania chagasi [2], over 100 µM with Leishmania chagasi [3], 35.3 µM in the data set with Trypanosoma cruzi [6] and over 100 µM with Trypanosoma cruzi [9]. Moreover, the “Selectivity Index” value is over 33 in data set [5], over 7 in data set [7], over 3 in data set [8] and over 3 in [10].

For `Fc1ccc2c(c1)C[C@H]1C[C@@H](c3ccccc3)N2O1` (relative stereo), the CC50 at 72 h in data set [1] and in data set [4] was over 300 µM throughout. Also, the CC90 at 72 h in [1] and in data set [4] was over 300 µM in each case. For the same molecule, the IC50 in the data set on Leishmania chagasi [2] was 47.6 µM; in the data set with Leishmania chagasi [3] it was over 100 µM; in the data set with Trypanosoma cruzi [6], 7.68 µM; with Trypanosoma cruzi [9], over 100 µM. For the same molecule, the 90% effect concentration (IC90) in the data set with Leishmania chagasi [2] was over 100 µM; with Leishmania chagasi [3], over 100 µM; with Trypanosoma cruzi [6] it was 54.1 µM; in the data set on Trypanosoma cruzi [9], over 100 µM. Further, the “Selectivity Index” value in data set [5] is reported as over 39; in data set [7], over 6; in data set [8] it was over 3; in data set [10] it was over 3.

With `Clc1ccc([C@@H]2C[C@@H]3Cc4ccccc4N2O3)cc1` (relative stereo), the half-maximal cytotoxic concentration (CC50) at 72 h in data set [1] and in [4] was over 300 µM throughout. Besides, the CC90 at 72 h in [1] and in [4] was over 300 µM each time. The IC50 in the data set on Leishmania chagasi [2] was 38.3 µM; in the data set on Leishmania chagasi [3], over 100 µM; in the data set on Trypanosoma cruzi [6], 34.2 µM; with Trypanosoma cruzi [9], 45.4 µM. In addition, the 90% effect concentration (IC90) with Leishmania chagasi [2] is 67.5 µM; in the data set on Leishmania chagasi [3], over 100 µM; in the data set with Trypanosoma cruzi [6], 89.4 µM; in the data set with Trypanosoma cruzi [9] it was 66.8 µM. Also, the “Selectivity Index” value in [5] is on record as over 8; in data set [7], over 7; in data set [8], over 3; in [10] it was over 6.

On to `Clc1cccc([C@@H]2C[C@@H]3Cc4ccccc4N2O3)c1` (relative stereo), for which the CC50 at 72 h was 134 µM in data set [1] and over 300 µM in [4]. Further, the CC90 at 72 h in [1] and in data set [4] was over 300 µM in each case. The concentration for half-maximal inhibition (IC50) in the data set with Leishmania chagasi [2] was 49.1 µM; in the data set with Leishmania chagasi [3], over 100 µM; with Trypanosoma cruzi [6], 45.8 µM; with Trypanosoma cruzi [9] it was over 100 µM. Besides, the IC90 was 70.7 µM with Leishmania chagasi [2], over 100 µM in the data set on Leishmania chagasi [3], over 100 µM in the data set on Trypanosoma cruzi [6] and over 100 µM in the data set on Trypanosoma cruzi [9]. Further, the “Selectivity Index” value is over 6 in data set [5], 2.73 in [7], over 1 in [8] and over 3 in [10].

As to `Cc1ccc([C@@H]2C[C@@H]3Cc4cc(C)ccc4N2O3)cc1` (relative stereo), the half-maximal cytotoxic concentration (CC50) at 72 h in [1] worked out at 74 µM; in data set [4], 208 µM. Moreover, the figures for the CC90 at 72 h in data set [1] and in data set [4] were 126 µM and over 300 µM, respectively. Further, the 50% inhibitory concentration (IC50) in the data set with Leishmania chagasi [2] was 99 µM; in the data set with Leishmania chagasi [3] it was over 100 µM; in the data set on Trypanosoma cruzi [6], 23.2 µM; in the data set with Trypanosoma cruzi [9], 45.3 µM. The concentration for an effect of 90% (IC90) in the data set with Leishmania chagasi [2] was over 100 µM; with Leishmania chagasi [3] it was over 100 µM; in the data set on Trypanosoma cruzi [6], 85.4 µM; with Trypanosoma cruzi [9] it was 90 µM. Also, the “Selectivity Index” value is reported as 8.97 in [5], 0.75 in [7], over 0.74 in [8] and 4.6 in data set [10].

For `Clc1ccc([C@@H]2C[C@@H]3Cc4cc(Cl)ccc4N2O3)cc1` (relative stereo), the CC50 at 72 h in data set [1] and in data set [4] was over 300 µM throughout. For the same molecule, the CC90 at 72 h in data set [1] and in [4] was over 300 µM each time. Besides, the IC50 in the data set on Leishmania chagasi [2] was 33.2 µM; in the data set with Leishmania chagasi [3], over 100 µM; in the data set with Trypanosoma cruzi [6] it was 15 µM; in the data set with Trypanosoma cruzi [9], over 100 µM. For the same molecule, the 90% effect concentration (IC90) with Leishmania chagasi [2] is 50.1 µM; in the data set with Leishmania chagasi [3], over 100 µM; in the data set with Trypanosoma cruzi [6] it was over 100 µM; in the data set with Trypanosoma cruzi [9] it was over 100 µM. Moreover, the “Selectivity Index” value in data set [5] is over 20; in data set [7], over 9; in [8] it was over 3; in [10], over 3.

In the case of `Fc1ccc([C@@H]2C[C@@H]3Cc4ccccc4N2O3)cc1` (relative stereo), the CC50 at 72 h in data set [1] was 183 µM; in data set [4] it was over 300 µM. Moreover, the CC90 at 72 h in data set [1] and in [4] was over 300 µM in each case. Besides, the IC50 in the data set on Leishmania chagasi [2], in the data set with Leishmania chagasi [3], with Trypanosoma cruzi [6] and in the data set on Trypanosoma cruzi [9] was over 100 µM throughout. The IC90 with Leishmania chagasi [2], in the data set with Leishmania chagasi [3], with Trypanosoma cruzi [6] and in the data set with Trypanosoma cruzi [9] was over 100 µM in each case. Moreover, the “Selectivity Index” value is given as over 3 in data set [5], over 1 in [7], over 1 in [8] and over 3 in [10].

Regarding `COc1cccc([C@@H]2C[C@@H]3Cc4ccccc4N2O3)c1` (relative stereo), the CC50 at 72 h in [1] and in data set [4] was over 300 µM in each case. Besides, the CC90 at 72 h in [1] and in data set [4] was over 300 µM in each case. In addition, the half-maximal inhibitory concentration (IC50) with Leishmania chagasi [2] is 54.7 µM; with Leishmania chagasi [3], over 100 µM; in the data set with Trypanosoma cruzi [6] it was over 100 µM; with Trypanosoma cruzi [9], over 100 µM. Also, the concentration for an effect of 90% (IC90) in the data set with Leishmania chagasi [2], with Leishmania chagasi [3], in the data set on Trypanosoma cruzi [6] and in the data set with Trypanosoma cruzi [9] was over 100 µM in each case. Further, the “Selectivity Index” value in data set [5] is on record as over 3; in data set [7], over 5; in [8], over 3; in data set [10], over 3.
